Screening results: PubChem, The Scripps Research Institute Molecular Screening Center
This is a sample that favours compounds with a hit; in the whole collection about 1.8% have one here.
CHRM4 agonist: agonists of human muscarinic M4 receptor (CHRM4) | P08173 | CHO-K1 hM4/Gqi5, Fluo-8 calcium fluorescence; vehicle 0%, full acetylcholine response 100% | activation, % at 3 µM | hit rate 0.14% among 360,000 | AID 624127;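 active = activation above the run mean over all test wells plus 3 SD, cut at about 32% in these data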;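 note: peak over basal fluorescence ratio per well then scaled between controls; 0% = DMSO wells and 100% = acetylcholine at EC100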
Target sequence (P08173 whole entry, looked up): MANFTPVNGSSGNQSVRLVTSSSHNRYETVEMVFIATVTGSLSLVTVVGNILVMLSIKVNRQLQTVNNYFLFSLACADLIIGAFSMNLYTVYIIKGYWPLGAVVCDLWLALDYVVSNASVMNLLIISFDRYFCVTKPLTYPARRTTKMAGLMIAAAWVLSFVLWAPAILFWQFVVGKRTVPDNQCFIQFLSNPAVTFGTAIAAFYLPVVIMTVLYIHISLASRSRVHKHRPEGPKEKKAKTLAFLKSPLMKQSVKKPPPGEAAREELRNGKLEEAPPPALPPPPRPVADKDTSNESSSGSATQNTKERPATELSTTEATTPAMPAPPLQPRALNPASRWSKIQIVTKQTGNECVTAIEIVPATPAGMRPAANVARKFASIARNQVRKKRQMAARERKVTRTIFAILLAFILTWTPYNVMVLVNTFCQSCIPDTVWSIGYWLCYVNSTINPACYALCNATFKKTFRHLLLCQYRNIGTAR
CHRM4 PAM: potentiates acetylcholine response at human M4 receptor | P08173 | CHO-K1 hM4/Gqi5, Fluo-8 calcium fluorescence, ACh EC20; 0% = ACh EC20, 100% = maximal ACh | activation, % at 3 µM | hit rate 0.4% among 360,000;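 active = activation above its plate's cutoff, the mean activation of sample wells plus 3 SD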
CHRM5 antagonist: CHRM5 antagonism in calcium assay; inhibition, % at 3 µM; hit rate 0.59% among 360,000; AID 624040; CHO-hM5 cells, Fluo-8 calcium fluorescence, ACh EC80;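 active = inhibition above a per-plate cutoff, the mean of that plate's test compounds plus 3 SD, cut at about 27% in these data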;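 note: 0% = acetylcholine EC80 with DMSO and 100% = DMSO without agonist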
CHRM4 antagonist: blocks acetylcholine activation of human M4 receptor | P08173 | CHO-hM4 cells, ACh EC80, Fluo-8 calcium fluorescence | inhibition, % at 3 µM | hit rate 0.73% among 360,000;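 active = inhibition above its plate's cutoff, the mean inhibition of sample wells plus 3 SD, cut at about 27% in these data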;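 note: 0% = acetylcholine EC80 with DMSO and 100% = DMSO without agonist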
M5 ag: agonists of human muscarinic M5 receptor (CHRM5). P08912. AID 624037. hit rate 0.19% among 360,000. CHO-K1 hM5 cells, Fluo-8 calcium fluorescence; 0% DMSO wells, 100% maximal acetylcholine response. activation, % at 3 µM;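 active = activation above the run's mean over test compounds plus 3 SD, cut at about 23% in these data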;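 note: signal is peak over basal fluorescence ratio across the kinetic read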
M5 PAM: CHRM5 positive allosteric modulation; activation, % at 3 µM; hit rate 0.3% among 360,000; CHO-K1 hM5, Fluo-8 calcium, ACh EC20 PAM; 0% = ACh EC20, 100% = ACh EC100;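 active = activation above the run cutoff, the mean activation of all test compounds plus 3 SD, cut at about 18% in these data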
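Assay system: CHO-K1 hM5 cells. Also added: acetylcholine at EC20 concentration, added after compound. Dosing: 3 µM, single dose. Times: compound preincubation 140 s before EC20 acetylcholine addition. Signal: Fluo-8 calcium fluorescence. Measure: % activation relative to EC20 and EC100 ACh responses. Repeats: singlicate, one well per test compound.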
* hit, by the source's call.

SMILES	CHRM4 agonist	CHRM4 PAM	CHRM5 antagonist	CHRM4 antagonist	M5 ag	M5 PAM
Cc1ccc(-c2csc(N3CCC[C@@H]3C(=O)NCCn3c(-c4ccncc4)nc4ccccc43)n2)cc1	12.6	-16.3	26.8	47.8*	-5.6	-30.6
CSC(C1CCCC1)n1nnc2ccccc21 (stereo not given)	0.2	-1.0	12.8	-4.6	-4.5	4.5
COc1ccc(CN2CCNC(=O)C2CC(=O)N(Cc2nccn2C)C(C)C)c(OC)c1 (stereo not given)	0.7	30.8*	-5.1	-1.1	-3.4	6.0
CCC(=O)N1CCc2cc(Br)cc(S(=O)(=O)CCC(=O)NCC3CCCO3)c21 (stereo not given)	0.6	-1.7	-11.5	3.0	9.9	18.8*
O=C(CN1CCCC1=O)NC1CCCc2c1cnn2-c1cc(F)cc(F)c1 (stereo not given)	1.1	2.8	-6.9	-4.4	4.2	19.4*
NS(=O)(=O)c1cccc(NC(=O)c2cc(-c3cccs3)nc3ccccc23)c1	12.9	-22.2	13.4	29.6*	-0.3	-13.1
Cc1csc(NC(=O)CSc2nc(=O)n(CCN(C)C)c3c2CCCC3)n1	0.3	0.2	2.5	0.6	-0.2	4.9
CC[n+]1c(/C=C/N(C)c2ccccc2)n(-c2ccccc2)c2ccc(-c3nc4ccccc4s3)cc21	7.1	-15.8	5.9	57.6*	-20.7	-25.6
Cc1ccccc1OCC(=O)NNC(=O)c1ccoc1C	1.0	4.5	11.8	0.7	2.5	-5.5
CCCN1C(=O)CC(Sc2ncccc2C(=O)O)C1=O (stereo not given)	0.5	-2.0	7.4	6.6	-2.0	-2.2
Cc1ccccc1NC(=O)COC(=O)c1ccc(C)c(S(=O)(=O)N2CCCCC2)c1	5.2	-1.3	1.7	2.0	-0.3	-4.4
CCC(C)N1CNc2c(c(=O)[nH]c(=S)n2-c2cccc(C)c2)C1 (stereo not given)	3.5	15.0	35.3*	-8.3	9.1	22.8*
CCOc1ccccc1NC(=O)NC1CC2CCCC(C1)N2Cc1nnnn1CCc1ccccc1 (stereo not given)	-0.5	-10.7	-8.5	42.3*	-3.9	-4.9
O=C(O)c1cccc(-n2c(-c3cnccn3)n[nH]c2=S)c1	1.0	3.7	-6.6	-6.0	2.9	18.3*
Cc1ccc(NC(=O)CN(CCc2ccccc2)S(C)(=O)=O)cc1	1.7	-0.3	-14.2	1.2	6.1	-2.0
Cc1ccc(C(=O)C(C)OC(=O)Cc2c[nH]c3ccccc23)cc1 (stereo not given)	0.3	2.1	11.4	-3.2	-4.4	1.7
Cc1ccc(CNc2ccccc2C(=O)O)s1	0.5	-1.6	-3.6	5.0	-0.3	2.5
CCOc1ccc(N(CC(=O)NC2CC3CCC2C3)S(=O)(=O)c2ccc(C)cc2)cc1 (stereo not given)	-1.3	22.5*	7.8	-13.6	-4.8	2.2
COc1ccc(-c2nc(N)ncc2-c2csc(C)n2)c(O)c1OC	0.7	-5.5	-0.4	2.8	0.3	-2.6
CCC(=O)N1CCC1(C)C(=O)NS(=O)(=O)c1cccc(C#N)c1 (stereo not given)	0.1	5.4	10.8	-3.7	-3.4	3.6
CC(C)(C)c1nnc(NC(=O)Nc2ccc(Cl)cc2)s1	1.2	-7.5	14.2	-1.2	3.1	-4.5
Cc1cc(C)n2ncc(C(=O)NCc3ccccc3)c2n1	1.0	3.9	19.6	-4.6	0.1	31.2*
COc1ccc(N=Nc2ccc(O)c3ncccc23)cc1	0.6	-1.7	0.8	-5.5	6.3	5.8
COc1ccc(S(=O)(=O)Nc2ccc3c(c2)OCO3)cc1OC	2.0	-0.1	0.8	-3.3	1.5	0.7
O=[N+]([O-])c1ccc(/C=C/C2=NN(c3ccccc3)C(c3ccco3)C2)o1 (stereo not given)	28.3	-15.2	51.7*	26.3	57.8*	-23.6
SMILES	CHRM4 agonist	CHRM4 PAM	CHRM5 antagonist	CHRM4 antagonist	M5 ag	M5 PAM
COCCNC(=O)C(c1ccc(C)o1)N(Cc1ccc(F)cc1)C(=O)Cn1nnc2ccccc21 (stereo not given)	1.6	0.6	1.4	-8.3	-5.1	22.5*
COc1ccc(CSc2nnc3[nH]c(=O)cc(N)n23)cc1	0.9	19.8	35.3*	-8.5	-6.8	-13.1
O=C(CN1CCOCC1)NCCc1ccccc1	7.0	24.3*	0.2	24.3	0.4	0.3
COC(=O)c1cc(Cl)nc2ccccc12	1.1	11.1	-2.6	-5.8	3.2	21.4*
COc1ccc(CCCNC(=O)C2(C)Cc3c(-c4ccc5c(c4)OCO5)ccnc3O2)cc1 (stereo not given)	10.9	-6.0	7.4	-2.2	-1.3	-7.5
Cc1ccccc1NC(=O)CSc1[nH]c(=O)cc(C)c1C#N	2.8	-1.8	-3.4	-0.6	5.1	3.2
O=C(CCC1CCN(Cc2nccs2)CC1)Nc1ccccc1	1.3	-0.4	28.7*	-10.3	-0.9	-8.6
C=CCN(c1ccc(OC)cc1)S(=O)(=O)c1ccc(Cl)c(C(=O)OCC(=O)NC2CC2)c1	4.1	-7.3	3.6	4.1	0.2	-10.2
O=C(NCC(c1cccs1)N1CCOCC1)c1ccc(Cl)nc1 (stereo not given)	0.5	8.0	10.3	0.0	1.6	-2.4
CCN(CC)c1ccc(/C=C2\SC(=O)N(C(C)C)C2=O)o1	4.0	-2.8	16.8	40.6*	0.4	-1.7
CC(c1nc2ccccc2[nH]1)n1c(=O)c(-c2cccnc2)nc2ccccc21 (stereo not given)	-2.1	4.7	-17.6	-15.0	2.8	18.4*
c1ccc(Nc2nc(-c3ccncc3)nc3ccccc23)cc1	0.3	0.5	0.7	-0.1	0.3	-4.4
COc1cc(/C=C2\SC(N)=NC2=O)cc(Br)c1O	6.8	-7.0	-7.0	-0.6	23.7*	-9.5
COc1ccc(NC(=O)N2CCCC2C(=O)NCCc2ccccc2)cc1 (stereo not given)	-0.2	-2.2	-2.6	-1.2	1.0	-1.4
COC(=O)c1ccc(OCC2c3cc(OC)c(OC)cc3CCN2C(=O)c2ccco2)cc1 (stereo not given)	21.5	-13.6	17.1	29.7*	2.1	-15.3
COc1ccc(-c2ccc3oc(-c4ccsc4)cc(=O)c3c2)cn1	1.1	3.5	4.7	-5.1	5.3	4.3
Cc1nn(-c2ccccc2)nc1C(=O)Nc1nnc(C(F)(F)F)s1	6.5	-4.0	4.9	6.0	6.4	-9.7
OCCC1CN(Cc2cnc(-c3ccc(Cl)cc3)nc2)CCN1C1CCCCC1 (stereo not given)	5.4	-25.4	29.9*	2.1	-9.3	-13.9
